From ChEMBL document CHEMBL1926652, “Effect of 2',6'-dimethyl-L-tyrosine (Dmt) on pharmacological activity of cyclic endomorphin-2 and morphiceptin analogs” (Bioorg Med Chem, 2011) come the findings set out here.

Structures are written as SMILES. Calls of active or inactive are those of the source. Where a SMILES comes first, the peptide text is derived from it. Bridges are numbered along the chain shown (N, C = ends). [ ]: non-standard residue; d: D form. Dmt = Cc1cc(O)cc(C)c1C[C@H](N)C(=O)O

For data set [1], the target named is Delta-type opioid receptor (Rattus norvegicus, UniProt P33533). Description: Displacement of [3H][Ile5,6]deltorphin 2 from delta opioid receptor in Wistar rat brain membrane by liquid scintillation counting. Type of data set: cell membranes. The gist of the method:
(§1)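 Crude membranes from Wistar rat brain incubated with [3H]DAMGO for mu or [3H][Ile5,6]deltorphin-2 for delta. Non-specific binding defined with naloxone. Reaction ended by rapid filtration on GF/B strips soaked in 0.5% […], then two ice-cold Tris-HCl washes. Bound radioactivity counted by liquid scintillation after overnight extraction. IC50 from three independent experiments in duplicate; ratio is delta IC50/mu IC50.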
(Loss of bound radioactivity is the signal in a displacement assay; it reports binding, not function.)

In data set [2] the test system is Mus musculus. As to the kind of experiment: Antinociceptive activity in icv dosed in Swiss albino mouse assessed as jumping latency by hot plate method. Type of data set: functional. Put shortly:
(§2)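 Male Swiss albino mice (20–26 g), 10 per group. Peptides dissolved in DMSO, diluted in saline, given i.c.v. with a Hamilton syringe and 0.5 mm needle, 5 min before testing in dose–response runs. Mouse confined by a plastic cylinder on a 55 °C hot plate. Latencies to paw licking, rearing and jumping recorded, 240 s cut-off. %MPE = (t1−t0)/(t2−t0)×100. ED50 derived from dose–response.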

In data set [3] the test system is Mus musculus. As to the kind of experiment: Antinociceptive activity in icv dosed in Swiss albino mouse assessed as rearing latency by hot plate method. Type of data set: functional, organism-based. The gist of the method:
as §2
In general terms: Thermal pain tests record how soon the animal reacts.

Data set [4] concerns Mus musculus. Description: Antinociceptive activity in icv dosed in Swiss albino mouse assessed as paw licking latency by hot plate method. The class given is functional, organism-based. The gist of the method:
as §2

Data set [5] is described as follows: Half life in Wistar rat brain at 0.5 mM by RP-HPLC analysis. Type of data set: ADME, tissue-based. Put shortly:
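Pooled rat brains homogenized in 20 volumes of 50 mM Tris-HCl, pH 7.4. Homogenate at 10 mg protein/ml incubated with an equal volume of 0.5 mM peptide at 37 °C for 0–60 min. Reaction stopped on ice with 1 M HCl, then centrifuged at 20,000g. Three experiments in duplicate.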

For the next data set, the species on record is Rattus norvegicus. Description: Selectivity ratio of IC50 for delta opioid receptor in Wistar rat brain membrane to IC50 for mu opioid receptor in Wistar rat brain membrane. Type of data set: cell membranes. Put shortly: as §1
The target of a further data set is Mu-type opioid receptor (Rattus norvegicus, UniProt P33535). As to the kind of experiment: Displacement of [3H]DAMGO from Wistar rat mu opioid receptor by liquid scintillation counting. The gist of the method: as §1
Data set [6] has as its system Mus musculus. Description: Antinociceptive activity in Swiss albino mouse assessed as jumping latency at 10 ug, icv after 5 to 10 mins by hot plate method. Type of data set: functional, organism-based. Put shortly: as §2
Data set [7] has as its system Mus musculus. As to the kind of experiment: Antinociceptive activity in Swiss albino mouse assessed as jumping latency at 10 ug, icv up to 90 mins by hot plate method. Type of data set: functional, organism-based. Put shortly: as §2
The species named for data set [8] is Mus musculus. Description: Antinociceptive activity in Swiss albino mouse assessed as jumping latency at 3 ng by hot plate method in presence of norbinaltorphimine. Type of data set: functional, organism-based. The gist of the method:
(§3)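 Hot plate test at 55 °C in male Swiss albino mice, 10 per group, with jumping latency read and a 240 s cut-off. Antagonists were given i.c.v.: beta-funaltrexamine, naltrindole at 1 µg/animal, nor-binaltorphimine at 5 µg/animal. Agonist peptides were given i.c.v. at 3 ng/animal. Inhibition of jumping expressed as %MPE.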

Another data set deals with Brain. As to the kind of experiment: Drug uptake in Swiss albino mouse brain 0.01 to 1 mg/kg, iv. The note with it: in vivo. Details: dose 0.01-1 mg/kg, route intravenous. The class given is ADME, organism-based. Put shortly:
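Blood–brain barrier passage judged in vivo. Peptides at 0.01 and 1 mg/kg were injected intravenously into male Swiss albino mice 30 min before a 55 °C hot plate test. Paw licking, rearing and jumping latencies recorded with a 240 s cut-off and expressed as %MPE.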

For data set [9], the species on record is Mus musculus. As to the kind of experiment: Antinociceptive activity in Swiss albino mouse assessed as jumping latency at 3 ng by hot plate method in presence of naltrindole. The class given is functional, organism-based. Put shortly: as §3
Data set [10] relates to Mus musculus. As to the kind of experiment: Antinociceptive activity in Swiss albino mouse assessed as jumping latency at 10 ng, icv up to 30 mins by hot plate method. The class given is functional, organism-based. The gist of the method: as §2
Data set [11] is filed under the species Mus musculus. Description: Antinociceptive activity in Swiss albino mouse assessed as jumping latency at 3 ng by hot plate method in presence of beta funaltrexamine. Type of data set: functional, organism-based. Put shortly:
as §3

The subject of data set [12] is Mus musculus. As to the kind of experiment: Antinociceptive activity in Swiss albino mouse assessed as jumping latency at 3 ug, icv after 5 to 10 mins by hot plate method. The class given is functional, organism-based. Put shortly: as §2
The test system of data set [13] is Mus musculus. Description: Antinociceptive activity in icv dosed Swiss albino mouse assessed as jumping latency at 3 ug, icv up to 90 mins by hot plate method. The class given is functional, organism-based. The gist of the method: as §2

Sequence of Delta-type opioid receptor (P33533 whole entry): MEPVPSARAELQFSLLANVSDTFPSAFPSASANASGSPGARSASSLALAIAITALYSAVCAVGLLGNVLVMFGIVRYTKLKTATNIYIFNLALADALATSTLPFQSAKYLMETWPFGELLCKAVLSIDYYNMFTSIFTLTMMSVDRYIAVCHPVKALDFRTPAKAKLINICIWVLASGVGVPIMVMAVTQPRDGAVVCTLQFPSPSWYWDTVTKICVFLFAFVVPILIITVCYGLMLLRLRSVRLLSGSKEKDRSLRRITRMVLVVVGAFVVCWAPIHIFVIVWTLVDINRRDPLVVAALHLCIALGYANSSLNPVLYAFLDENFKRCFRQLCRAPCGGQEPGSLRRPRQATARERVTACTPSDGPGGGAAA
Sequence of Mu-type opioid receptor (P33535 whole entry): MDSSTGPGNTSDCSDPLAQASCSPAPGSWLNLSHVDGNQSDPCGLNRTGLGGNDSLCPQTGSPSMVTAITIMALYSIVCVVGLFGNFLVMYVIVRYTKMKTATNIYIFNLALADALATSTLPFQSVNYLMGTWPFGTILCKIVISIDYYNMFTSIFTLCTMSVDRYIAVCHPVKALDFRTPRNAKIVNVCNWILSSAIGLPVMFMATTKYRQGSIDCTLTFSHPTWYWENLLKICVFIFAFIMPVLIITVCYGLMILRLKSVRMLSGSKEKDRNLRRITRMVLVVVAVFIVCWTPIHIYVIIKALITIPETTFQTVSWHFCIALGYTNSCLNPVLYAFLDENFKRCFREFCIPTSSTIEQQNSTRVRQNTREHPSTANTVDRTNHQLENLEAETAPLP

For `CC(C)[C@H](NC(=O)[C@H](CCC(=O)O)NC(=O)[C@H](Cc1ccccc1)NC(=O)[C@H](C)NC(=O)[C@@H](N)Cc1ccc(O)cc1)C(=O)N[C@H](C(=O)NCC(=O)O)C(C)C` [DELTORPHINE II], in data set [1], the IC50 – broadly, the concentration at which inhibition is half-maximal – was 0.08 nM.

Regarding `NC(=O)[C@@H]1CCCCNC(=O)C[C@@H](NC(=O)[C@@H](N)Cc2ccc(O)cc2)C(=O)N[C@@H](Cc2ccccc2)C(=O)N2CCC[C@@H]2C(=O)N1`, the Activity entry in the data set with Mus musculus [2], with Mus musculus [3] and in the data set on Mus musculus [4] was “Dose-dependent effect” in each case. In addition, in the data set on Mus musculus [2], the ED50 came out at 0.07 µg. In addition, the IC50 was greater than 1000 nM in [1] and 15.3 nM on Mu-type opioid receptor. In data set [5], the half-life (in general, the time needed for the level to fall by half in the phase considered) at 500 µM worked out at 1.05 h. Further, the Ratio IC50 in the data set filed under Rattus norvegicus was greater than 65.3.

As to `NC(=O)[C@@H]1CCCN1C(=O)[C@H](Cc1ccccc1)NC(=O)[C@@H]1CCCN1C(=O)[C@@H](N)Cc1ccc(O)cc1` [MORPHICEPTIN] (H-YPFP-NH2), the Activity result in the data set with Mus musculus [2], in the data set with Mus musculus [3] and in the data set on Mus musculus [4] was “Dose-dependent effect” throughout. Besides, the ED50 in the data set on Mus musculus [2] is 5.11 µg. Further, the IC50 in [1] is greater than 1000 nM; at Mu-type opioid receptor, 56.6 nM. In data set [5], this molecule had a half-life at 500 µM of 0.278 h. Moreover, the result in the data set on Mus musculus [6] and in the data set on Mus musculus [7] was Active. Also, the Ratio IC50 in the data set filed under Rattus norvegicus is greater than 17.7.

Consider `Cc1cc(O)cc(C)c1C[C@H](N)C(=O)N[C@@H]1CCCCNC(=O)C[C@@H](C(N)=O)NC(=O)[C@H](Cc2ccccc2)NC(=O)[C@H](Cc2ccccc2)NC1=O` (H-[Dmt][dK]FFD-NH2; lactam 2-5), for which the Activity entry in the data set with Mus musculus [2], with Mus musculus [3] and in the data set on Mus musculus [4] was “Dose-dependent effect” each time. Further, the ED50 with Mus musculus [2] was determined as 0.02 µg. The figures for the IC50 (in [1]; at Mu-type opioid receptor) were 400 nM and 0.26 nM, respectively. In data set [5], this molecule came in with a half-life at 500 µM greater than 16.7 h. Moreover, the Ratio IC50 in the data set listed under Rattus norvegicus was greater than 1000.

Turning to `Cc1cc(O)cc(C)c1C[C@H](N)C(=O)N[C@@H]1CC(=O)NCCCC[C@@H](C(N)=O)NC(=O)[C@H]2CCCN2C(=O)[C@H](Cc2ccccc2)NC1=O`, the outcome in the data set listed under Mus musculus [8], in the data set filed under Mus musculus [9] and in the data set with Mus musculus [10] was Active. Also, in the data set on Brain, the Drug uptake result is “Not Active”. Moreover, the Activity entry in the data set with Mus musculus [2], with Mus musculus [3] and in the data set with Mus musculus [4] was “Dose-dependent effect” throughout. The ED50 with Mus musculus [2] was less than 0.01 µg. Also, the IC50 is 58.3 nM in data set [1] and 4.4 nM on Mu-type opioid receptor. In addition, the half-life at 500 µM in [5] was 10.4 h. Moreover, in the data set listed under Mus musculus [11], the outcome was inactive. Further, the Ratio IC50 in the data set filed under Rattus norvegicus came out at 13.2.

Regarding `Cc1cc(O)cc(C)c1C[C@H](N)C(=O)N[C@@H]1CCCCNC(=O)C[C@@H](C(N)=O)NC(=O)[C@H]2CCCN2C(=O)[C@H](Cc2ccccc2)NC1=O`, the result in the data set filed under Mus musculus [8], in the data set listed under Mus musculus [9] and in the data set on Mus musculus [10] was Active. In the data set with Brain, the Drug uptake entry is listed as “Not Active”. The Activity entry with Mus musculus [2], with Mus musculus [3] and in the data set with Mus musculus [4] was “Dose-dependent effect” each time. Also, the ED50 in the data set with Mus musculus [2] was less than 0.01 µg. Besides, the IC50 in data set [1] was found to be 132 nM; on Mu-type opioid receptor, 5.6 nM. The half-life at 500 µM in data set [5] is greater than 16.7 h. The result in the data set listed under Mus musculus [11] was inactive. Also, the Ratio IC50 in the data set filed under Rattus norvegicus stood at 23.5.

As to `NC(=O)[C@@H]1CC(=O)NCCCC[C@@H](NC(=O)[C@@H](N)Cc2ccc(O)cc2)C(=O)N[C@@H](Cc2ccccc2)C(=O)N[C@@H](Cc2ccccc2)C(=O)N1` (H-Y[dK]FFD-NH2; lactam 2-5), the Activity result with Mus musculus [2], with Mus musculus [3] and with Mus musculus [4] was “Dose-dependent effect” in each case. In addition, the ED50 in the data set with Mus musculus [2] amounted to 0.05 µg. Further, the IC50 in data set [1] was 279 nM; at Mu-type opioid receptor it was 0.56 nM. This molecule displayed a half-life at 500 µM in data set [5] of 6.05 h. Moreover, the Ratio IC50 in the data set filed under Rattus norvegicus amounted to 498.

With `NC(=O)[C@H](Cc1ccccc1)NC(=O)[C@H](Cc1ccccc1)NC(=O)[C@@H]1CCCN1C(=O)[C@@H](N)Cc1ccc(O)cc1` [ENDOMORPHIN 2], the outcome in the data set on Mus musculus [12] and in the data set with Mus musculus [13] was Active. Besides, the Activity entry with Mus musculus [2], in the data set on Mus musculus [3] and in the data set with Mus musculus [4] was “Dose-dependent effect” each time. In the data set on Mus musculus [2], the ED50 is 5.48 µg. Further, the half-life at 500 µM in data set [5] worked out at 0.238 h.

As for `NC(=O)[C@@H]1CC(=O)NCCCC[C@@H](NC(=O)[C@@H](N)Cc2ccc(O)cc2)C(=O)N[C@@H](Cc2ccccc2)C(=O)N2CCC[C@@H]2C(=O)N1`, the Activity entry with Mus musculus [2], in the data set on Mus musculus [3] and in the data set with Mus musculus [4] was “Dose-dependent effect” in each case. Moreover, in the data set with Mus musculus [2], the ED50 was found to be 0.02 µg. Also, the IC50 in data set [1] is greater than 1000 nM; at Mu-type opioid receptor it was 89.5 nM. In data set [5], this molecule had a half-life at 500 µM of 1.95 h. In the data set listed under Rattus norvegicus, the Ratio IC50 is greater than 11.2.
